Biological target: T1, 5-hydroxytryptamine receptor 1B (Homo sapiens, UniProt P28222)
Test: Efficacy was evaluated relative to human 5-HT1B receptor using [35S]GTP-gamma-S, as radioligand
Type: functional

T1 sequence (P28222 whole entry): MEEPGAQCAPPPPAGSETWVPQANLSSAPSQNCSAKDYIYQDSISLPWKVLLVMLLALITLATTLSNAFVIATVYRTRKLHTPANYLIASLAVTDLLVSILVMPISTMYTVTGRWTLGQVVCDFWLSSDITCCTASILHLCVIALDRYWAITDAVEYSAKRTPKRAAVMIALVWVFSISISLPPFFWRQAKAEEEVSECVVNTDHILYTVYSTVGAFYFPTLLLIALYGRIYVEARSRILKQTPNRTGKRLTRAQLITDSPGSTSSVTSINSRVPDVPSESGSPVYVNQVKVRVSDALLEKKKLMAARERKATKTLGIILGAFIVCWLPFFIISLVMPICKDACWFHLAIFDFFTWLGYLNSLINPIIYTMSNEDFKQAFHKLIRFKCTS

Row | Efficacy [%] | SMILES
1 | 79 | CC(CN1CCN(CC(F)Cc2c[nH]c3ccc(-n4cnnc4)cc23)CC1)c1ccc(F)cc1 (configuration not stated)
2 | 87 | CC(CN1CCN(CC(F)Cc2c[nH]c3ccc(-n4cnnc4)cc23)CC1)c1cccc(F)c1 (configuration not stated)
3 | 91 | FC1(Cc2ccccc2C(F)(F)F)CCN(CCCc2c[nH]c3ccc(-n4cnnc4)cc23)CC1
4 | 85 | CC(CC1(F)CCN(CCCc2c[nH]c3ccc(-n4cnnc4)cc23)CC1)c1ccccc1 (configuration not stated)
5 | 25 | Fc1cccc(CCN2CCN(CC(F)Cc3c[nH]c4ccc(-n5cnnc5)cc34)CC2)c1 (stereo in doubt; 25)

Row | SMILES | Efficacy [%]
6 | c1ccc(CC2CCN(CCCc3c[nH]c4ccc(-n5cnnc5)cc34)CC2)cc1 | 62

Biological target: T1, 5-hydroxytryptamine receptor 1B
Test: Displacement of specific [3H]5-HT binding to cloned human 5-hydroxytryptamine 1B receptor expressed in CHO cells
Type: cell-based
Method in brief: (§1)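 Radioligand binding to human 5-HT1D and 5-HT1B receptors stably expressed in CHO cells. Radioligand was used at approximately its KD for each receptor. IC50 values are the logarithmic mean of 2–5 independent determinations, each run in duplicate. Maximum variance from the mean of log(IC50) was 4%. Selectivity is IC50(1B)/IC50(1D).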

Row | IC50 [nM] | SMILES
7 | 5.3 | Fc1cccc(CC2(F)CCN(CCCc3c[nH]c4ccc(-n5cnnc5)cc34)CC2)c1
8 | 13 | CN(Cc1ccccc1)[C@H]1CCN(CCCc2c[nH]c3ccc(-n4cnnc4)cc23)C[C@@H]1F
9 | 520 | Fc1ccccc1CCN1CCN(CC(F)Cc2c[nH]c3ccc(-n4cnnc4)cc23)CC1 (configuration not stated)
10 | 380 | CC(CN1CCN(CC(F)Cc2c[nH]c3ccc(-n4cnnc4)cc23)CC1)c1ccccc1F (configuration not stated)
11 | 310 | CC(CN1CCN(CC(F)Cc2c[nH]c3ccc(-n4cnnc4)cc23)CC1)c1ccc(F)cc1 (configuration not stated)
12 | 280 | CC(CN1CCN(CC(F)Cc2c[nH]c3ccc(-n4cnnc4)cc23)CC1)c1cccc(F)c1 (configuration not stated)
13 | 14 | FC1(Cc2ccccc2C(F)(F)F)CCN(CCCc2c[nH]c3ccc(-n4cnnc4)cc23)CC1
14 | 28 | CC(CC1(F)CCN(CCCc2c[nH]c3ccc(-n4cnnc4)cc23)CC1)c1ccccc1 (configuration not stated)

Row | SMILES | IC50 [nM]
15 | c1ccc(CC2CCN(CCCc3c[nH]c4ccc(-n5cnnc5)cc34)CC2)cc1 | 19

Biological target: T2, 5-hydroxytryptamine receptor 1D (Homo sapiens, UniProt P28221)
T2 sequence (P28221 whole entry): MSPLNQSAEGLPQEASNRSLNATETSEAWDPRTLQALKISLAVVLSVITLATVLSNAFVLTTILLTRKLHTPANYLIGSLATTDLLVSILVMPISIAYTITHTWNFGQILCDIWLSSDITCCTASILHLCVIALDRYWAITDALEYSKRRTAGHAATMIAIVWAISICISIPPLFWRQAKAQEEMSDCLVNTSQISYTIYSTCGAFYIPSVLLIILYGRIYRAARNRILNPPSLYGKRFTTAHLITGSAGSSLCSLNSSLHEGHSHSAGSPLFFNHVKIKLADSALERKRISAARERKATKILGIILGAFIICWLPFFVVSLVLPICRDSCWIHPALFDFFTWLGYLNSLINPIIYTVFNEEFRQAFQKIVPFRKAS
Test: Efficacy was evaluated relative to human 5-hydroxytryptamine 1D receptor using [35S]GTP-gamma-S, as radioligand
Type: functional

Row | Efficacy [%] | SMILES
16 | 106 | CC(CN1CCN(CC(F)Cc2c[nH]c3ccc(-n4cnnc4)cc23)CC1)c1ccc(F)cc1 (configuration not stated)
17 | 112 | CC(CN1CCN(CC(F)Cc2c[nH]c3ccc(-n4cnnc4)cc23)CC1)c1cccc(F)c1 (configuration not stated)
18 | 61 | FC1(Cc2ccccc2C(F)(F)F)CCN(CCCc2c[nH]c3ccc(-n4cnnc4)cc23)CC1
19 | 86 | CC(CC1(F)CCN(CCCc2c[nH]c3ccc(-n4cnnc4)cc23)CC1)c1ccccc1 (configuration not stated)

Test system: Rattus norvegicus
Test: Oral absorption study in rat plasma obtained from hepatic portal vein after 0.5 hours of administration of 3 mg/kg orally
Type: functional, organism-based
Set-up: dose 3 mg/kg
Method in brief: (§2)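 Male Sprague–Dawley rats, fasted overnight and with no surgery, received 3 mg/kg orally as a 0.6 mg/mL solution in PEG 400:5 mM HCl (25:75 v/v). Terminal blood was taken from the heart and hepatic portal vein under isoflurane at 0.5 and 2 h, three rats per time point. Plasma drug was measured by electrospray mass spectrometry. Values are mean ± SEM.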

Row | SMILES | Plasma concentration [ng/mL]
20 | c1ccc(CC2CCN(CCCc3c[nH]c4ccc(-n5cnnc5)cc34)CC2)cc1 | 25

Test system: Rattus norvegicus
Test: Oral absorption study in rat plasma obtained from hepatic portal vein after 2 hours of administration of 3 mg/kg orally
Type: functional, organism-based
Set-up: dose 3 mg/kg
Method in brief: as §2

Row | SMILES | Plasma concentration [ng/mL]
21 | c1ccc(CC2CCN(CCCc3c[nH]c4ccc(-n5cnnc5)cc34)CC2)cc1 | 33

Test system: Rattus norvegicus
Test: Oral absorption study in rat plasma obtained from cardiac blood samples after 0.5 hours of administration of 3 mg/kg orally
Type: functional, organism-based
Set-up: dose 3 mg/kg
Method in brief: as §2

Row | SMILES | Plasma concentration [ng/mL]
22 | c1ccc(CC2CCN(CCCc3c[nH]c4ccc(-n5cnnc5)cc34)CC2)cc1 | < 2

Biological target: T2, 5-hydroxytryptamine receptor 1D
Test: Displacement of specific [3H]5-HT binding to cloned human 5-hydroxytryptamine 1D receptor expressed in CHO cells
Type: cell-based
Method in brief: as §1

Row | IC50 [nM] | SMILES
23 | 0.4 | Fc1cccc(CC2(F)CCN(CCCc3c[nH]c4ccc(-n5cnnc5)cc34)CC2)c1
24 | 2.1 | CN(Cc1ccccc1)[C@H]1CCN(CCCc2c[nH]c3ccc(-n4cnnc4)cc23)C[C@@H]1F
25 | 4.7 | Fc1ccccc1CCN1CCN(CC(F)Cc2c[nH]c3ccc(-n4cnnc4)cc23)CC1 (configuration not stated)
26 | 1 | CC(CN1CCN(CC(F)Cc2c[nH]c3ccc(-n4cnnc4)cc23)CC1)c1ccccc1F (configuration not stated)
27 | 1 | CC(CN1CCN(CC(F)Cc2c[nH]c3ccc(-n4cnnc4)cc23)CC1)c1ccc(F)cc1 (configuration not stated)
28 | 0.9 | CC(CN1CCN(CC(F)Cc2c[nH]c3ccc(-n4cnnc4)cc23)CC1)c1cccc(F)c1 (configuration not stated)
29 | 0.3 | FC1(Cc2ccccc2C(F)(F)F)CCN(CCCc2c[nH]c3ccc(-n4cnnc4)cc23)CC1
30 | 0.6 | CC(CC1(F)CCN(CCCc2c[nH]c3ccc(-n4cnnc4)cc23)CC1)c1ccccc1 (configuration not stated)

Row | SMILES | IC50 [nM]
31 | c1ccc(CC2CCN(CCCc3c[nH]c4ccc(-n5cnnc5)cc34)CC2)cc1 | 0.3

Biological target: T1, 5-hydroxytryptamine receptor 1B
Test: Agonist-induced [35S]GTP-gamma-S, binding in CHO cells stably transfected with human 5-hydroxytryptamine 1B receptor
Type: functional, cell-based
Method in brief: (§3)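 [35S]GTPγS binding stimulated by agonist, measured in CHO cells stably transfected with the human 5-HT1D or 5-HT1B receptor. EC50 values are the logarithmic mean of 2–3 independent determinations. Maximum variance of individual log(EC50) values from the mean was 4%.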

Row | EC50 [nM] | SMILES
32 | 1700 | CC(CN1CCN(CC(F)Cc2c[nH]c3ccc(-n4cnnc4)cc23)CC1)c1ccc(F)cc1 (configuration not stated)
33 | 1500 | CC(CN1CCN(CC(F)Cc2c[nH]c3ccc(-n4cnnc4)cc23)CC1)c1cccc(F)c1 (configuration not stated)
34 | 290 | FC1(Cc2ccccc2C(F)(F)F)CCN(CCCc2c[nH]c3ccc(-n4cnnc4)cc23)CC1
35 | 510 | CC(CC1(F)CCN(CCCc2c[nH]c3ccc(-n4cnnc4)cc23)CC1)c1ccccc1 (configuration not stated)

Row | SMILES | EC50 [nM]
36 | c1ccc(CC2CCN(CCCc3c[nH]c4ccc(-n5cnnc5)cc34)CC2)cc1 | 120

Biological target: Serotonin 1 receptors; 5-HT1B & 5-HT1D (Homo sapiens) (UniProt P28222+P28221)
Test: Selectivity towards 5-HT1D and to that of 5-HT1B in CHO cells
Type: cell-based
Method in brief: as §1

Row | Selectivity | SMILES
37 | 13 | Fc1cccc(CC2(F)CCN(CCCc3c[nH]c4ccc(-n5cnnc5)cc34)CC2)c1
38 | 6 | CN(Cc1ccccc1)[C@H]1CCN(CCCc2c[nH]c3ccc(-n4cnnc4)cc23)C[C@@H]1F
39 | 111 | Fc1ccccc1CCN1CCN(CC(F)Cc2c[nH]c3ccc(-n4cnnc4)cc23)CC1 (configuration not stated)
40 | 380 | CC(CN1CCN(CC(F)Cc2c[nH]c3ccc(-n4cnnc4)cc23)CC1)c1ccccc1F (configuration not stated)
41 | 310 | CC(CN1CCN(CC(F)Cc2c[nH]c3ccc(-n4cnnc4)cc23)CC1)c1ccc(F)cc1 (configuration not stated)
42 | 311 | CC(CN1CCN(CC(F)Cc2c[nH]c3ccc(-n4cnnc4)cc23)CC1)c1cccc(F)c1 (configuration not stated)
43 | 47 | FC1(Cc2ccccc2C(F)(F)F)CCN(CCCc2c[nH]c3ccc(-n4cnnc4)cc23)CC1
44 | 47 | CC(CC1(F)CCN(CCCc2c[nH]c3ccc(-n4cnnc4)cc23)CC1)c1ccccc1 (configuration not stated)
45 | 343 | Fc1cccc(CCN2CCN(CC(F)Cc3c[nH]c4ccc(-n5cnnc5)cc34)CC2)c1 (stereo in doubt; 25)

Row | SMILES | Selectivity
46 | c1ccc(CC2CCN(CCCc3c[nH]c4ccc(-n5cnnc5)cc34)CC2)cc1 | 63

Test system: Rattus norvegicus
Test: Oral absorption study in rat plasma obtained from cardiac blood samples after 2 hours of administration of 3 mg/kg orally
Type: functional, organism-based
Set-up: dose 3 mg/kg
Method in brief: as §2

Row | SMILES | Plasma concentration [ng/mL]
47 | c1ccc(CC2CCN(CCCc3c[nH]c4ccc(-n5cnnc5)cc34)CC2)cc1 | < 2

Biological target: T2, 5-hydroxytryptamine receptor 1D
Test: Agonist-induced [35S]GTP-gamma-S, binding in CHO cells stably transfected with human 5-hydroxytryptamine 1D receptor
Type: functional, cell-based
Method in brief: as §3

Row | EC50 [nM] | SMILES
48 | 1.6 | CC(CN1CCN(CC(F)Cc2c[nH]c3ccc(-n4cnnc4)cc23)CC1)c1ccc(F)cc1 (configuration not stated)
49 | 1.9 | CC(CN1CCN(CC(F)Cc2c[nH]c3ccc(-n4cnnc4)cc23)CC1)c1cccc(F)c1 (configuration not stated)
50 | 0.2 | FC1(Cc2ccccc2C(F)(F)F)CCN(CCCc2c[nH]c3ccc(-n4cnnc4)cc23)CC1
51 | 2.6 | CC(CC1(F)CCN(CCCc2c[nH]c3ccc(-n4cnnc4)cc23)CC1)c1ccccc1 (configuration not stated)

Test system: not listed separately
Test: pKa value by potentiometric
Type: physicochemical
Method in brief: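 Potentiometric titration in MeOH–H2O cosolvent with ionic strength set by 0.15 M KCl. Three titrations at different water/cosolvent ratios gave psKa values. Aqueous pKa was obtained by Yasuda–Shedlovsky extrapolation to 100% water, plotting psKa + log[H2O] against 1/ε.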

Row | SMILES | pKa
52 | c1ccc(CC2CCN(CCCc3c[nH]c4ccc(-n5cnnc5)cc34)CC2)cc1 | 9.7
